A word on the inhibition: it is the percentage by which the read-out fell short of the control. Higher therefore signals strong suppression. By IC50 is commonly meant the concentration that gives 50% inhibition.

What all share (assay type): cell-based
Experiment [1] has as its target T1, Sodium-dependent dopamine transporter (Homo sapiens, UniProt Q01959). As to the kind of experiment: Inhibition of re-uptake of [3H]-DA at human DAT at 10 uM expressed in HEK293 cells by liquid scintillation counting.
Experiment [2] addresses T1, Sodium-dependent dopamine transporter. The experiment in a line: Inhibition of re-uptake of [3H]-DA at human DAT expressed in HEK293 cells by liquid scintillation counting. In outline:
(§1)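 HEK-293 cells were grown in medium with fetal bovine serum and transfected with human DAT or NET. Uptake of radiolabelled [3H]-DA or [3H]-NE, each at 20 nM in the assay, was measured by liquid scintillation counting. The method follows a literature procedure with slight modification, and reference reuptake inhibitors were run alongside.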

The target in experiment [3] is T2, Sodium-dependent serotonin transporter (Homo sapiens, UniProt P31645). The experiment in a line: Inhibition of re-uptake of [3H]-5-HT at human SERT at 10 uM expressed in HEK293 cells by liquid scintillation counting.
Target sequence in this assay (P31645 whole entry, looked up): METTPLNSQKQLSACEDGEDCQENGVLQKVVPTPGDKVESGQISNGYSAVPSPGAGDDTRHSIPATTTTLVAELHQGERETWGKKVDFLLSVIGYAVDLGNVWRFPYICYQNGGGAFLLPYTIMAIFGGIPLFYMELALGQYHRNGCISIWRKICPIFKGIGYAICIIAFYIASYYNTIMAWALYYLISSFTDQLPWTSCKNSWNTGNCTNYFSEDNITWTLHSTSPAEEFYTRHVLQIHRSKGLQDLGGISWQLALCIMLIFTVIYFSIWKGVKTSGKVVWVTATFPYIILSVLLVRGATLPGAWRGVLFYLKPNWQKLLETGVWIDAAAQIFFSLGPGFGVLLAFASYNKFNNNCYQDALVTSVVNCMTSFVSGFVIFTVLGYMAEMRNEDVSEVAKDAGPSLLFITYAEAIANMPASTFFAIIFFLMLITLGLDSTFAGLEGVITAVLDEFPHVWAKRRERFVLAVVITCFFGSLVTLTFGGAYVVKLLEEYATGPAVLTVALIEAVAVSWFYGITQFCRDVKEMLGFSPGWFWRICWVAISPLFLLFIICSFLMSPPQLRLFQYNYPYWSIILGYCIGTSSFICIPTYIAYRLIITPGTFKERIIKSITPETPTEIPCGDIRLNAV
For experiment [4], the target named is T3, Sodium-dependent noradrenaline transporter (Homo sapiens, UniProt P23975). The experiment in a line: Inhibition of re-uptake of [3H]-NE at human NET at 10 uM expressed in HEK293 cells by liquid scintillation counting.
Experiment [5] deals with T3, Sodium-dependent noradrenaline transporter. As to the kind of experiment: Inhibition of re-uptake of [3H]-NE at human NET expressed in HEK293 cells by liquid scintillation counting. In outline: as §1
The target of experiment [6] is T2, Sodium-dependent serotonin transporter. The experiment in a line: Inhibition of re-uptake of [3H]-5-HT at human SERT expressed in HEK293 cells by liquid scintillation counting.
Target sequence in this assay (P31645 whole entry): as the sequence (P31645 whole entry, looked up) above

Molecules are shown by their SMILES.

T3 sequence (P23975 whole entry): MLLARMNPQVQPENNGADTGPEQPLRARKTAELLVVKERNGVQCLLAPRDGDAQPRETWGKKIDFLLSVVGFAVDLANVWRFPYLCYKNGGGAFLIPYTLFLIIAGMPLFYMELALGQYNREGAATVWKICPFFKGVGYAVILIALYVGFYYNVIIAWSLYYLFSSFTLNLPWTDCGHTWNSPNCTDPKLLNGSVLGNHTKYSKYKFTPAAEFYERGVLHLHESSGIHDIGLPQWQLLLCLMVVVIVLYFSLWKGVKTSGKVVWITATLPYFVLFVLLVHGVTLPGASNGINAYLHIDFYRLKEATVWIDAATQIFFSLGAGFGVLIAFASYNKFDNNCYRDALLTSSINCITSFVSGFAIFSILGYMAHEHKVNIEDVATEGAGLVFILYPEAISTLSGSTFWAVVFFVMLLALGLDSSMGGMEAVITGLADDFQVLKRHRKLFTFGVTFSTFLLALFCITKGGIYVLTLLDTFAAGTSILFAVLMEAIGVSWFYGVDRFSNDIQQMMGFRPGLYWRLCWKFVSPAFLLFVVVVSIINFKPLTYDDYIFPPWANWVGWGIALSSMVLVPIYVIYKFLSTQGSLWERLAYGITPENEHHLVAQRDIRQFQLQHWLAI
T1 sequence (Q01959 whole entry): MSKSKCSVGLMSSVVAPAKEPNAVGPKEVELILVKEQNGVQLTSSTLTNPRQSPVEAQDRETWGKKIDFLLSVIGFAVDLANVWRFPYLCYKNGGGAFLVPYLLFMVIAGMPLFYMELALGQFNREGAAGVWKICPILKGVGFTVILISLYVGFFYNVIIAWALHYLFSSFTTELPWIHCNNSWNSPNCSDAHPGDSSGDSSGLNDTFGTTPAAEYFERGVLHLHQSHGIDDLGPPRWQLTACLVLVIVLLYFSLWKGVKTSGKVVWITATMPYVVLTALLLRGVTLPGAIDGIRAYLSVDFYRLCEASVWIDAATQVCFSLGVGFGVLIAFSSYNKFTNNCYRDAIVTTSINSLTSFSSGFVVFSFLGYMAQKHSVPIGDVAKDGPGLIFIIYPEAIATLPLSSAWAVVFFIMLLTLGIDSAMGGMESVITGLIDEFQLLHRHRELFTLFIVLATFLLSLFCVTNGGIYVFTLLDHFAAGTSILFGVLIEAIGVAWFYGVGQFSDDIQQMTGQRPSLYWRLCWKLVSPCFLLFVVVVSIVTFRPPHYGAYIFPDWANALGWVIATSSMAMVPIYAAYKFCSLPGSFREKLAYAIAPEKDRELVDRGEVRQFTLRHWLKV

On to `c1ccc(CC2CCN(CCCn3nnnc3-c3ccccc3)CC2)cc1`, for which the inhibition in experiment [1], in experiment [3] and in experiment [4] was greater than 55% in each case. Moreover, the IC50 in experiment [2] came out at 4.02 µM; in experiment [5], 3.03 µM; in experiment [6], 0.88 µM.

With `Clc1ccc(-c2nnnn2CCCN2CCC(Cc3ccccc3)CC2)cc1`, the inhibition in experiment [1], in experiment [3] and in experiment [4] was greater than 55% in each case. In addition, the concentration for half-maximal inhibition (IC50) is 8.32 µM in experiment [2], 2.58 µM in experiment [5] and 3.13 µM in experiment [6].

Regarding `CC(=O)c1cccc(-c2nnnn2CCCN2CCC(Cc3ccccc3)CC2)c1`, the inhibition in experiment [1], in experiment [3] and in experiment [4] was greater than 55% throughout. The IC50 in experiment [2] was 5.04 µM; in experiment [5], 3 µM; in experiment [6], 0.54 µM.

As to `O=[N+]([O-])c1ccc(-c2nnnn2CCN2CCC(Cc3ccccc3)CC2)cc1`, the inhibition in experiment [1], in experiment [3] and in experiment [4] was greater than 55% throughout. Further, the IC50 in experiment [2] was found to be 1.98 µM; in experiment [5], 1.35 µM; in experiment [6], 1.24 µM.

For the compound `COc1ccc(-c2nnnn2CCCN2CCC(Cc3ccccc3)CC2)cc1`, the inhibition in experiment [1], in experiment [3] and in experiment [4] was greater than 55% each time. For the same compound, the half-inhibitory concentration (IC50) was greater than 10 µM in experiment [2], 5.52 µM in experiment [5] and 4.05 µM in experiment [6].

Turning to `FC(F)(F)c1cccc(-c2nnnn2CCCN2CCC(Cc3ccccc3)CC2)c1`, the inhibition in experiment [1], in experiment [3] and in experiment [4] was greater than 55% throughout. The values for the IC50 in experiment [2], in experiment [5] and in experiment [6] were 3.74 µM, 5.1 µM and 8.81 µM, respectively.

Regarding `Clc1cccc(-c2nnnn2CCCN2CCC(Cc3ccccc3)CC2)c1Cl`, the inhibition in experiment [1], in experiment [3] and in experiment [4] was greater than 55% throughout. The IC50 is greater than 10 µM in experiment [2], 3.45 µM in experiment [5] and 3.96 µM in experiment [6].

On to `Brc1cccc(-c2nnnn2CCCN2CCC(Cc3ccccc3)CC2)c1`, for which the inhibition in experiment [1], in experiment [3] and in experiment [4] was greater than 55% throughout. Also, the IC50 in experiment [2] was greater than 10 µM; in experiment [5], 4.34 µM; in experiment [6] it was greater than 10 µM.

On to `Fc1ccc(-c2nnnn2CCCN2CCC(Cc3ccccc3)CC2)cc1`, for which the inhibition in experiment [1], in experiment [3] and in experiment [4] was greater than 55% in each case. In addition, the IC50 was 3.29 µM in experiment [2], 2.28 µM in experiment [5] and 2 µM in experiment [6].

For `Clc1cccc(-c2nnnn2CCCN2CCC(Cc3ccccc3)CC2)c1`, the inhibition in experiment [1], in experiment [3] and in experiment [4] was greater than 55% each time. For the same compound, the IC50 in experiment [2] was found to be 5.18 µM; in experiment [5], 3.59 µM; in experiment [6], 1.35 µM.

As for `CC(=O)c1cccc(-c2nnnn2CCN2CCC(Cc3ccccc3)CC2)c1`, the inhibition in experiment [1], in experiment [3] and in experiment [4] was greater than 55% throughout. Besides, the IC50 in experiment [2] amounted to 14.6 µM; in experiment [5] it was 3.08 µM; in experiment [6], 4.05 µM.

Regarding `Brc1ccccc1-c1nnnn1CCCN1CCC(Cc2ccccc2)CC1`, the inhibition in experiment [1], in experiment [3] and in experiment [4] was greater than 55% each time. For the same compound, the IC50 in experiment [2] was greater than 10 µM; in experiment [5], 3.46 µM; in experiment [6] it was 5.13 µM.

Take `O=[N+]([O-])c1ccc(-c2nnnn2CCCN2CCC(Cc3ccccc3)CC2)cc1`: the inhibition in experiment [1], in experiment [3] and in experiment [4] was greater than 55% each time. The half-inhibitory concentration (IC50) in experiment [2] was greater than 10 µM; in experiment [5] it was 5.02 µM; in experiment [6] it was 5.25 µM.

Regarding `c1ccc(CC2CCN(CCCn3nnnc3-c3cccc4ccccc34)CC2)cc1`, the inhibition in experiment [1], in experiment [3] and in experiment [4] was greater than 55% in each case. Moreover, the IC50 in experiment [2] stood at 6 µM; in experiment [5], 2.51 µM; in experiment [6], 0.31 µM.

In the case of `Clc1ccccc1-c1nnnn1CCCN1CCC(Cc2ccccc2)CC1`, the inhibition in experiment [1], in experiment [3] and in experiment [4] was greater than 55% in each case. Moreover, the half-inhibitory concentration (IC50) in experiment [2] turned out to be 6.55 µM; in experiment [5], 3.96 µM; in experiment [6], 1.32 µM.

Turning to `c1ccc(CC2CCN(CCn3nnnc3-c3cccc4ccccc34)CC2)cc1`, the inhibition in experiment [1], in experiment [3] and in experiment [4] was greater than 55% throughout. Besides, the IC50 in experiment [2], in experiment [5] and in experiment [6] was greater than 10 µM each time.
